From ChEMBL document CHEMBL1687895, “Synthesis and anti-mycobacterial activity of novel amino alcohol derivatives” (Eur J Med Chem, 2011)
Values after ≈ are worked out from the molar mass of the structure shown.

What was measured:
[1] = system: Mycobacterium tuberculosis; assay: Antibacterial activity against Mycobacterium tuberculosis H37Rv ATCC 27294 after 24 hrs by alamar blue assay; assay type: functional; details: H37Rv ATCC 27294, 24 h
How it was run: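 Microplate Alamar Blue assay on M. tuberculosis ATCC 27294 in Middlebrook 7H9 broth, with compounds serially diluted on the plate (final 0.01–20.0). Water in the outer wells limited evaporation. Sealed plates were incubated at 37 C for five days, then a fresh 1:1 Alamar Blue/10% Tween 80 mix was added for 24 h. MIC is the lowest concentration preventing the blue-to-pink change.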

[2] = Partition coefficient, log P of the compound; assay type: physicochemical; details: octanol/water
How it was run: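 Computed in silico from structure with an online molecular-property calculation server's logP method, not measured by experimental partitioning.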

CC(C)(C)OC(=O)N[C@@H](Cc1ccccc1)[C@H](O)CN(Cc1ccc2c(c1)OCO2)S(=O)(=O)c1ccc([N+](=O)[O-])cc1
MIC [1]: > 500 µM | logP [2]: 6.26

Cc1ccc(S(=O)(=O)N(Cc2ccc3c(c2)OCO3)C[C@@H](O)[C@H](Cc2ccccc2)NC(=O)OC(C)(C)C)cc1
MIC [1]: > 500 µM | logP [2]: 6.75

CC(C)(C)OC(=O)N[C@@H](Cc1ccccc1)[C@H](O)CNCc1ccc2c(c1)OCO2
MIC [1]: 241 µM (≈ 99.9 µg/mL) | logP [2]: 5.15

COc1ccc(S(=O)(=O)N(Cc2ccc3c(c2)OCO3)C[C@@H](O)[C@H](Cc2ccccc2)NC(=O)OC(C)(C)C)cc1
MIC [1]: > 500 µM | logP [2]: 6.36

N[C@@H](Cc1ccccc1)[C@H](O)CN(Cc1ccc2c(c1)OCO2)S(=O)(=O)c1ccc(F)cc1
MIC [1]: 211 µM (≈ 99.7 µg/mL) | logP [2]: 1.64

CC[C@@H](CO)NCCN[C@@H](CC)CO [ETHAMBUTOL]
MIC [1]: 15.9 µM (≈ 3.25 µg/mL) | logP [2]: 0.35

N[C@@H](Cc1ccccc1)[C@H](O)CN(Cc1ccc2c(c1)OCO2)S(=O)(=O)c1ccc(Br)cc1
MIC [1]: 23.5 µM (≈ 12.5 µg/mL) | logP [2]: 3.37

CC(C)(C)OC(=O)N[C@@H](Cc1ccccc1)[C@H](O)CN(Cc1ccc2c(c1)OCO2)S(=O)(=O)c1ccc(Br)cc1
MIC [1]: > 500 µM | logP [2]: 7.11

Cc1ccc(S(=O)(=O)N(Cc2ccc3c(c2)OCO3)C[C@@H](O)[C@@H](N)Cc2ccccc2)cc1
MIC [1]: 106 µM (≈ 49.7 µg/mL) | logP [2]: 3.01

CC(C)(C)OC(=O)N[C@@H](Cc1ccccc1)[C@H](O)CN(Cc1ccc2c(c1)OCO2)S(=O)(=O)c1ccc(F)cc1
MIC [1]: > 500 µM | logP [2]: 5.38

N[C@@H](Cc1ccccc1)[C@H](O)CN(Cc1ccc2c(c1)OCO2)S(=O)(=O)c1ccc([N+](=O)[O-])cc1
MIC [1]: > 500 µM | logP [2]: 2.52

CC(C)(C)OC(=O)N[C@@H](Cc1ccccc1)[C@H](O)CN(Cc1ccc2c(c1)OCO2)S(=O)(=O)c1ccc(N)cc1
MIC [1]: > 500 µM | logP [2]: 6.47

N[C@@H](Cc1ccccc1)[C@H](O)CNCc1ccc2c(c1)OCO2
MIC [1]: 318 µM (≈ 100 µg/mL) | logP [2]: 1.41

COc1ccc(S(=O)(=O)N(Cc2ccc3c(c2)OCO3)C[C@@H](O)[C@@H](N)Cc2ccccc2)cc1
MIC [1]: 51.6 µM (≈ 25 µg/mL) | logP [2]: 2.62
